Measured values: ChEMBL document CHEMBL1122809, “Improved synthesis and antitumor activity of 2-bromo-2'-deoxyadenosine” (1984)

Key:
L1210 [1] = test: Antitumor activity expressed as life span was determined against inoculated L1210 leukemia cells (1*10e5) in mice by 11.3 mg/kg dosage of compound (qd (x 3), for days 1, 4, 7); type: functional, Mus musculus
Summary of the method: (§1)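 Female mice (~18 g, housed six per cage) received L1210 cells intraperitoneally on day 0. Drug was made fresh and injected at 0.01 mL/g; the stated dose is per injection. Controls received the same volume of 0.154 M NaCl. Survival was followed, with deaths assigned to tumour by necropsy or to drug toxicity by set criteria. Life span is given as mean ± SD.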

L1210 [2] = test: Antitumor activity expressed as life span was determined against inoculated L1210 leukemia cells (1*10e5) in mice by 17.3 mg/kg dosage of compound (qd (x 3), for days 1,5,9); type: functional, Mus musculus; summary of the method: as §1
L1210 [3] = test: Antitumor activity expressed as life span was determined against inoculated L1210 leukemia cells (1*10e5) in mice by 22.5 mg/kg dosage of compound (qd (x 3), for days 1, 4, 7); type: functional, Mus musculus; summary of the method: as §1
L1210 [4] = test: Antitumor activity expressed as life span was determined against inoculated L1210 leukemia cells (1*10e5) in mice by 45 mg/kg dosage of compound (qd (x 3), for days 1, 4, 7); type: functional, Mus musculus; summary of the method: as §1
L1210 [5] = test: Antitumor activity expressed as life span was determined against inoculated L1210 leukemia cells (1*10e5) in mice by 5.6 mg/kg dosage of compound (qd (x 3), for days 1, 4, 7); type: functional, Mus musculus; summary of the method: as §1
L1210 [6] = test: Antitumor activity expressed as life span was determined against inoculated L1210 leukemia cells (1*10e6) in mice by 110 mg/kg dosage of compound (qd (x 3), for days 1- 7); type: functional, Mus musculus; summary of the method: as §1
L1210 [7] = test: Antitumor activity expressed percentage increase in life span was determined against inoculated L1210 leukemia cells (1*10e5) in mice by 45 mg/kg dosage of compound (qd (x 3), for days 1,5,9); type: functional; settings: Mus musculus
Summary of the method: (§2)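 L1210 cells were given intraperitoneally to female mice (~18 g). Freshly prepared drug was injected at 0.01 mL/g, dose per injection, and saline-injected controls were run. The end point was duration of survival. ILS was calculated as percent increase in mean life span over controls. Mice surviving 60 days or more counted as long-term survivors, scored as 60 days.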

L1210 [8] = test: Antitumor activity expressed percentage increase in life span was determined against inoculated L1210 leukemia cells (1*10e5) in mice by 5.6 mg/kg dosage of compound (qd (x 3), for days 1,5,9); type: functional; settings: Mus musculus; summary of the method: as §2
L1210 [9] = test: Antitumor activity expressed percentage increase in life span was determined against inoculated L1210 leukemia cells (1*10e6) in mice by 11.3 mg/kg dosage of compound (qd (x 3), for days 1, 4, 7,10,13,16); type: functional; settings: Mus musculus; summary of the method: as §2
L1210 [10] = test: Antitumor activity expressed as life span was determined against inoculated L1210 leukemia cells (1*10e6) in mice by 90 mg/kg dosage of compound (qd (x 3), for days 1, 4, 7); type: functional, Mus musculus; summary of the method: as §1
L1210 [11] = test: Antitumor activity expressed as life span was determined against inoculated L1210 leukemia cells (1*10e6) in mice by 90 mg/kg dosage of compound (qd (x 3), for days 1- 7); type: functional, Mus musculus; summary of the method: as §1
L1210 [12] = test: Antitumor activity expressed as life span was determined against inoculated L1210 leukemia cells (1*10e6) in mice by 180 mg/kg dosage of compound (qd (x 3), for days 1, 4, 7); type: functional, Mus musculus; summary of the method: as §1
L1210 [13] = test: Antitumor activity expressed as life span was determined against inoculated L1210 leukemia cells (1*10e6) in mice by 22.5 mg/kg dosage of compound (qd (x 3), for days 1, 4, 7); type: functional, Mus musculus; summary of the method: as §1
L1210 [14] = test: Antitumor activity expressed as life span was determined against inoculated L1210 leukemia cells (1*10e6) in mice by 22.5 mg/kg dosage of compound (qd (x 3), for days 1, 4, 7,10,13,16); type: functional, Mus musculus; summary of the method: as §1
L1210 [15] = test: Antitumor activity expressed as life span was determined against inoculated L1210 leukemia cells (1*10e6) in mice by 30 mg/kg dosage of compound (qd (x 3), for days 1- 7); type: functional, Mus musculus; summary of the method: as §1
L1210 [16] = test: Antitumor activity expressed as life span was determined against inoculated L1210 leukemia cells (1*10e6) in mice by 5.6 mg/kg dosage of compound (qd (x 3), for days 1, 4, 7); type: functional, Mus musculus; summary of the method: as §1
L1210 [17] = test: Antitumor activity expressed percentage increase in life span was determined against inoculated L1210 leukemia cells (1*10e5) in mice by 11.3 mg/kg dosage of compound (qd (x 3), for days 1, 4, 7); type: functional; settings: Mus musculus; summary of the method: as §2
L1210 [18] = test: Antitumor activity expressed percentage increase in life span was determined against inoculated L1210 leukemia cells (1*10e5) in mice by 22.5 mg/kg dosage of compound (qd (x 3), for days 1,5,9); type: functional; settings: Mus musculus; summary of the method: as §2
L1210 [19] = test: Antitumor activity expressed percentage increase in life span was determined against inoculated L1210 leukemia cells (1*10e6) in mice by 22.5 mg/kg dosage of compound (qd (x 3), for days 1, 4, 7); type: functional; settings: Mus musculus; summary of the method: as §2
L1210 [20] = test: Antitumor activity expressed percentage increase in life span was determined against inoculated L1210 leukemia cells (1*10e6) in mice by 22.5 mg/kg dosage of compound (qd (x 3), for days 1, 4, 7,10,13,16); type: functional; settings: Mus musculus; summary of the method: as §2
M5076 = test: Antitumor activity was evaluated by measuring mean life span in tumor (M5076) inoculated mice at 22.5 mg/kg (qd3hx8),days 1,4,7,15,18,21; type: functional, Mus musculus
Summary of the method: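 Female mice of about 18 g received subcutaneous M5076 implants like those used for serial passage. Drug was prepared just before use and injected at 0.01 mL/g every 3 h (×8) on days 1, 4, 7, 15, 18 and 21, with the dose stated per injection. Controls received 0.154 M NaCl, and groups held 18 mice. Survival and tumor volume were recorded, and %ILS was derived from mean life span.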

L1210 [21] = test: Antitumor activity expressed percentage increase in life span was determined against inoculated L1210 leukemia cells (1*10e6) in mice by 70 mg/kg dosage of compound (qd (x 3), for days 1, 4, 7); type: functional; settings: Mus musculus
Summary of the method: (§3)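 Female mice of about 18 g (BDF1, DBA/2 or C57Bl/6 stocks used) were inoculated intraperitoneally with 1 × 10^6 L1210 cells. Freshly prepared drug was given once daily from about 24 h after inoculation at 0.01 mL/g, with the dose stated per injection. Controls received 0.154 M NaCl, and groups held 6 mice. %ILS was taken from mean survival, with mice alive at 60 days or more counted as 60 days.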

L1210 [22] = test: Antitumor activity expressed percentage increase in life span was determined against inoculated L1210 leukemia cells (1*10e6) in mice by 70 mg/kg dosage of compound (qd (x 3), for days 1-7); type: functional; settings: Mus musculus; summary of the method: as §3
B16 melanoma (mouse) [23] = test: Antitumor activity was evaluated by measuring mean life span in tumor (B16 melanoma) inoculated mice at 11.3 mg/kg (qd3hx8),days 1,4,7,10
B16 melanoma (mouse) [24] = test: Antitumor activity was evaluated by measuring mean life span in tumor (B16 melanoma) inoculated mice at 22.5 mg/kg (qd3hx8),days 1,4,7,10

Nc1nc(Br)nc2c1ncn2[C@H]1C[C@H](O)[C@@H](CO)O1
Life span (L1210 [1]): 14.33 days | Life span (L1210 [2]): 14 days | Life span (L1210 [3]): 23.75 days | Life span (L1210 [4]): 37.92 days | Life span (L1210 [5]): 11.75 days | Life span (L1210 [6]): 4.17 days | ILS at 45 mg/kg (L1210 [7]): 387% | ILS at 5.6 mg/kg (L1210 [8]): 59% | ILS at 11.3 mg/kg (L1210 [9]): 86% | Life span (L1210 [10]): 7 days | Life span (L1210 [11]): 4.83 days | Life span (L1210 [12]): 5 days | Life span (L1210 [13]): 15 days | Life span (L1210 [14]): 16.08 days | Life span (L1210 [15]): 7.67 days | Life span (L1210 [16]): 11.08 days | ILS at 11.3 mg/kg (L1210 [17]): 95% | ILS at 22.5 mg/kg (L1210 [18]): 176% | ILS at 22.5 mg/kg (L1210 [19]): 137% | ILS at 22.5 mg/kg (L1210 [20]): 127% | Life span (M5076): 43.33 days | ILS at 70 mg/kg (L1210 [21]): 3% | ILS at 70 mg/kg (L1210 [22]): 11% | Life span (B16 melanoma (mouse) [23]): 23.11 days | Life span (B16 melanoma (mouse) [24]): 20.89 days
